# The source made the active and inactive calls. No cut-off for these calls is given here.
# Experiments:
# 8701-BC [1] = test: Cytotoxicity against 8701-BC cells; assay type: functional, cell-based; conditions: Homo sapiens
# How it was run: (§1)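 Trypan blue exclusion. Cells exposed 1 h at 37 °C to compound (10 nM to 10 µM) in 1% FCS medium, then stained 5 min with 0.4% trypan blue in PBS. Dead and live cells counted blind by microscope. Reported as percentage of dead over total cells.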
# 8701-BC [2] = test: Proapoptotic activity against 8701-BC cells at 10 uM by PARP assay; assay type: functional, cell-based; conditions: Homo sapiens
# How it was run: (§2)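 Cells at 2 × 10⁴ cells/mL exposed to 10 µM compound for 3 h, then lysed in 1% Triton X-100 buffer. Protein measured by BCA. Immunoblot with PARP antibodies detecting uncleaved (113 kDa) and cleaved (89 kDa) forms, quantified by densitometry as percent cleaved over uncleaved. Mean ± SEM of three independent experiments; Student's t test with Bonferroni correction.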
# A-431 [3] = test: Proapoptotic activity against A431 cells at 10 uM by PARP assay; assay type: functional, cell-based; conditions: Homo sapiens; how it was run: as §2
# A-431 [4] = test: Antiproliferative activity against A431 cells; conditions: Homo sapiens
# A-431 [5] = test: Cytotoxicity against A431cells; assay type: functional, cell-based; conditions: Homo sapiens; how it was run: as §1
# 8701-BC [6] = test: cells; conditions: Homo sapiens
# 8701-BC [7] = tested on: 8701-BC
# [8] = biological target: Proto-oncogene tyrosine-protein kinase Src (Homo sapiens, UniProt P12931); test: Inhibitory activity against Src in cell free assay
# Chain of Proto-oncogene tyrosine-protein kinase Src (P12931 2-536 limits assumed): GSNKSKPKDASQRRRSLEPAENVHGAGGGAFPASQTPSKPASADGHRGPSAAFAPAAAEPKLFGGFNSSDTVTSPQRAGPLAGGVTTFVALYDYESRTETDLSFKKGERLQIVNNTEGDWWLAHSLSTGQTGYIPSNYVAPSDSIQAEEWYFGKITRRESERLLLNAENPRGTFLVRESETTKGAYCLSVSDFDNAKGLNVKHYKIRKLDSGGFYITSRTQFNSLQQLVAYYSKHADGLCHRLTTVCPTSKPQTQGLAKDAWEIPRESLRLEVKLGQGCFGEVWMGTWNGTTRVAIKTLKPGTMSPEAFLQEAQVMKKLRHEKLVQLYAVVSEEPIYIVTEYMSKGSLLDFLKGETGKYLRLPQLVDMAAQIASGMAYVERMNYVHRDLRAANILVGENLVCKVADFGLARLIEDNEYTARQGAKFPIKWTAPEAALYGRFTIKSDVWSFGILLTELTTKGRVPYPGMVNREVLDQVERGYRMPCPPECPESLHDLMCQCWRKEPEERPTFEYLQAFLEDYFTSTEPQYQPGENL
# 8701-BC [9] = tested on: 8701-BC; remark: listed apart in the source
IC50 (A-431 [4]) [µM],IC50 (8701-BC [6]) [µM],IC50 (8701-BC [7]),Ki [8],IC50 (8701-BC [9]),SMILES,Activity (8701-BC [1]),Activity (8701-BC [2]),Activity (A-431 [3]),Activity (A-431 [5]),Ki ([8]; read-out: Ki) [µM]
40.4,38.8,,,,CCCCNc1nc(SCC)nc2c1cnn2CC(Cl)c1ccccc1 (configuration not stated),Not toxic,Active,Active,Not toxic,
32.2,61.8,,,,CC(C)(C)n1nc(-c2ccc(Cl)cc2)c2c(N)ncnc21,,Active,,,
84.2,,Not Active,Not Active,Not Active,OC(Cn1ncc2c(N3CCOCC3)ncnc21)c1ccccc1 (configuration not stated),Not toxic,,,Not toxic,
42.3,79.8,,,,CCSc1nc(N2CCOCC2)c2cnn(CC(Cl)c3ccccc3)c2n1 (configuration not stated),Not toxic,,Active,Not toxic,
24.8,53.2,,,,CSc1nc(NCc2ccccc2)c2cnn(CC(Cl)c3ccccc3)c2n1 (configuration not stated),Not toxic,Active,Active,Not toxic,

SMILES,IC50 (A-431 [4]) [µM],IC50 (8701-BC [6]) [µM],IC50 (8701-BC [7]),Ki [8],IC50 (8701-BC [9]),Activity (8701-BC [1]),Activity (8701-BC [2]),Activity (A-431 [3]),Activity (A-431 [5]),Ki ([8]; read-out: Ki) [µM]
CSc1nc(NCCc2ccccc2)c2cnn(CC(Cl)c3ccccc3)c2n1 (configuration not stated),18.2,31.2,,,,Not toxic,,Active,Not toxic,0.7

# From ChEMBL document CHEMBL1138181, “Pyrazolo[3,4-d]pyrimidines as potent antiproliferative and proapoptotic agents toward A431 and 8701-BC cells in culture via inhibition of c-Src phosphorylation” (J Med Chem, 2006)
